Measured values taken from ChEMBL document CHEMBL4837214, “Design, synthesis, and biological evaluation of novel tetrahydroprotoberberine derivatives to reduce SREBPs expression for the treatment of hyperlipidemia” (Eur J Med Chem, 2021).
Active and inactive are the calls of the source. No cut-off for these calls is given here.

How the values were obtained:
HepG2 [1] = assay: Effect on PCSK9 protein expression in human HepG2 cells at 10 uM incubated for 24 hrs by Western blotting analysis; assay type: functional, cell-based
How it was run: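 HepG2 cells treated 24 h at the indicated doses and lysed in RIPA buffer with protease inhibitors; protein quantified by BCA. Lysates run on 10% SDS-PAGE and blotted to nitrocellulose. After 5% milk block, primary antibody applied overnight at 4 °C and secondary 1 h at room temperature. β-actin served as loading reference.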

[2] = Toxicity in high fat diet-induced C57BL/6J mouse assessed as reduction in body weight at 170 to 340 mg/kg, po measured every week for 6 weeks; assay type: organism-based; settings: in vivo, 1008 h, dose 170-340 mg/kg
How it was run: (§1)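 Male C57BL/6J mice, six weeks old, fed a 45%-fat diet (HFD) for 15 weeks; chow-fed mice served as controls. Obese mice were randomized to vehicle (0.1% w/v CMC-Na) or 170 or 340 mg/kg, gavaged daily for 6 weeks while diet continued. Body weight, food intake, organ weights, serum lipids, tissue histology (H&E, Oil red O), liver SREBP blots and liver qPCR followed.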

[3] = MRT (0 to infinity) in Sprague-Dawley rat at 10 mg/kg, po measured upto 24 hrs by LC-MS/MS analysis; assay type: ADME, organism-based; settings: in vivo
How it was run: (§2)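 Six SD rats split into two groups of three, dosed 1 mg/kg IV or 10 mg/kg orally. IV blood drawn at 2, 5, 15, 30 min and 1, 2, 4, 6, 8, 12 h. Oral blood drawn at 5, 15, 30 min and 1, 2, 4, 6, 8, 12, 24 h. Serum drug measured by LC/MS/MS. Parameters are the average of three runs.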

Mus musculus [4] = assay: Hypolipidemic activity in high fat diet-fed C57BL/6J mouse assessed as increase in brown fat/body weight ratio at 340 mg/kg/day, po administered for 6 weeks; assay type: functional, organism-based; how it was run: as §1
Mus musculus [5] = assay: Hypolipidemic activity in high fat diet-induced C57BL/6J mouse assessed as reduction in SREBPs expression in liver at 170 to 340 mg/kg, po administered daily for 6 weeks by Western blot analysis; assay type: functional, organism-based; settings: dose 170-340 mg/kg; how it was run: as §1
[6] = Clearance in Sprague-Dawley rat at 10 mg/kg, po measured upto 24 hrs by LC-MS/MS analysis; assay type: ADME, organism-based; settings: in vivo; how it was run: as §2
Mus musculus [7] = assay: Hypolipidemic activity in high fat diet-fed C57BL/6J mouse assessed as reduction in epididymal fat/body weight ratio at 170 to 340 mg/kg/day, po administered for 6 weeks; assay type: functional, organism-based; settings: dose 170-340 mg/kg/day; how it was run: as §1
HepG2 [8] = assay: Down regulation of SCD gene expression in human HepG2 cells by qRT-PCR analysis; assay type: functional, cell-based
[9] = AUC (0 to infinity) in Sprague-Dawley rat at 1 mg/kg, iv measured upto 12 hrs by LC-MS/MS analysis; assay type: ADME, organism-based; set-up: route intravenous, dose 1 mg/kg, time <=12; settings: in vivo
How it was run: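 Six SD rats split into two groups (n=3 each), dosed once either intravenously at 1 mg/kg or orally at 10 mg/kg. Blood sampled at 2 min–12 h after IV dosing and at 5 min–24 h after oral dosing. Serum drug level measured by LC/MS/MS. AUC0-∞ is the mean of three runs.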

HepG2 [10] = assay: Cytotoxicity against human HepG2 cells assessed as reduction in cell viability at 10 uM after 24 hrs by CCK8 assay; assay type: functional
HepG2 [11] = assay: Down regulation of intracellular TG level in human HepG2 cells at 10 uM measured after 24 hrs; assay type: functional, cell-based
How it was run: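 HepG2 cells grown in six-well plates and exposed 24 h to compound at […]. Cells collected in PBS and sonicated (5 s on, 10 s off, 60 s total). Total cholesterol or triglyceride measured with a colorimetric determination kit.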

[12] = Toxicity in high fat diet-induced C57BL/6J mouse assessed as change in kidney morphology at 170 to 340 mg/kg, po administered for 6 weeks by H and E staining-based assay; assay type: organism-based; settings: in vivo, 1008 h, dose 170-340 mg/kg; how it was run: as §1
HepG2 [13] = assay: Down regulation of LDLR gene expression in human HepG2 cells by qRT-PCR analysis; assay type: functional, cell-based
HepG2 [14] = assay: Down regulation of ACC gene expression in human HepG2 cells by qRT-PCR analysis; assay type: functional, cell-based
Mus musculus [15] = assay: Hypoglycemic activity in high fat diet-induced C57BL/6J mouse assessed as improvement in insulin tolerance at 170 to 340 mg/kg, po administered daily for 6 weeks and measured up to 120 mins by ITT method; assay type: functional, organism-based; settings: dose 170-340 mg/kg; how it was run: as §1
Mus musculus [16] = assay: Hypolipidemic activity in high fat diet-induced C57BL/6J mouse assessed as reduction in serum TC level at 170 to 340 mg/kg, po administered daily for 6 weeks; assay type: functional, organism-based; settings: dose 170-340 mg/kg; how it was run: as §1

**Q.** For `COc1ccc2c(c1OCC1CCCCC1)CN1CCc3cc4c(cc3C1C2)OCO4` (stereo unspecified), which Activity (HepG2 [1]) is on record?
**A.** Its Activity is “inactive”.

**Q.** And the Activity [2]?
**A.** Its Activity is “Toxic”.

**Q.** And the MRT inf [3]?
**A.** Its MRT inf is 8.03 h.

**Q.** What about the Activity (Mus musculus [4]) of the same compound?
**A.** Its Activity is “Active”.

**Q.** What about the Activity (Mus musculus [5]) of the same compound?
**A.** The Activity was “Active”.

**Q.** What about the CL [6] of the same compound?
**A.** The CL was 8.52 mL/min/kg.

**Q.** And the Activity (Mus musculus [7])?
**A.** The Activity was “Active”.

**Q.** What about the Activity (HepG2 [8]) of the same compound?
**A.** The Activity was “Active”.

**Q.** And the AUC(0-inf) [9]?
**A.** The AUC(0-inf) was 659 ng·h/mL.

**Q.** And the Activity (HepG2 [10])?
**A.** The Activity was 93%.

**Q.** And the Activity (HepG2 [11])?
**A.** Its Activity is “Active”.

**Q.** And the Activity [12]?
**A.** The Activity was “Non-Toxic”.

**Q.** And the Activity (HepG2 [13])?
**A.** Its Activity is “Active”.

**Q.** And the Activity (HepG2 [14])?
**A.** Its Activity is “Active”.

**Q.** And the Activity (Mus musculus [15])?
**A.** Its Activity is “Active”.

**Q.** And the Activity (Mus musculus [16])?
**A.** The Activity was “Active”.
